This is an account of results in ChEMBL document CHEMBL2086267, “Discovery of N6-phenyl-1H-pyrazolo[3,4-d]pyrimidine-3,6-diamine derivatives as novel CK1 inhibitors using common-feature pharmacophore model based virtual screening and hit-to-lead optimization” (Eur J Med Chem, 2012).

Molecules are shown by their SMILES.

For test [1], the target named is T1, Casein kinase I isoform alpha (Homo sapiens, UniProt P48729). As to the kind of experiment: Inhibition of CK1 using KRRRALS(p)VASLPGL as substrate after 40 mins by scintillation counter.
Target sequence in this assay (P48729 whole entry, canonical isoform): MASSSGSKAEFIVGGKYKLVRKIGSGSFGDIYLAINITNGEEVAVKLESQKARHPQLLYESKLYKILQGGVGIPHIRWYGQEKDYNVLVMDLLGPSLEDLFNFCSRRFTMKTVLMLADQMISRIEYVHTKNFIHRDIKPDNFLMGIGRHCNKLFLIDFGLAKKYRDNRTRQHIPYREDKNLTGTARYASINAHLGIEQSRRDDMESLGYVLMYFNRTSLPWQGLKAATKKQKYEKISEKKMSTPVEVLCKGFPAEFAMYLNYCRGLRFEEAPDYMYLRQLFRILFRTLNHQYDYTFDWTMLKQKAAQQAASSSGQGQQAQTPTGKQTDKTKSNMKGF
In test [2] the target is Serine/threonine-protein kinase mTOR (Homo sapiens) (UniProt P42345). As to the kind of experiment: Inhibition of mTOR at 10 uM. Put shortly:
(§1)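 Kinase inhibition was tested through a commercial kinase profiling service. Each assay was run twice and mean activity calculated.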

Test [3] has as its target Cyclin-dependent kinase 1 (Homo sapiens) (UniProt P06493). Nature of the test: Inhibition of CDK1 at 10 uM. Put shortly:
as §1

The target of test [4] is Platelet-derived growth factor receptor alpha (Homo sapiens) (UniProt P16234). As to the kind of experiment: Inhibition of PDGFRalpha at 10 uM. In a few lines:
as §1

In test [5] the target is ALK tyrosine kinase receptor (Homo sapiens) (UniProt Q9UM73). Nature of the test: Inhibition of ALK at 10 uM. Put shortly: as §1
The target of test [6] is Epidermal growth factor receptor (Homo sapiens) (UniProt P00533). Nature of the test: Inhibition of EGFR at 10 uM. Put shortly: as §1
Test [7] concerns the target Serine/threonine-protein kinase PLK1 (Homo sapiens) (UniProt P53350). Nature of the test: Inhibition of Plk1 at 10 uM. Put shortly: as §1
For test [8], the target named is Hepatocyte growth factor receptor (Homo sapiens) (UniProt P08581). As to the kind of experiment: Inhibition of Met at 10 uM. Put shortly: as §1
Chain of Hepatocyte growth factor receptor (Homo sapiens) (P08581 whole entry, canonical isoform): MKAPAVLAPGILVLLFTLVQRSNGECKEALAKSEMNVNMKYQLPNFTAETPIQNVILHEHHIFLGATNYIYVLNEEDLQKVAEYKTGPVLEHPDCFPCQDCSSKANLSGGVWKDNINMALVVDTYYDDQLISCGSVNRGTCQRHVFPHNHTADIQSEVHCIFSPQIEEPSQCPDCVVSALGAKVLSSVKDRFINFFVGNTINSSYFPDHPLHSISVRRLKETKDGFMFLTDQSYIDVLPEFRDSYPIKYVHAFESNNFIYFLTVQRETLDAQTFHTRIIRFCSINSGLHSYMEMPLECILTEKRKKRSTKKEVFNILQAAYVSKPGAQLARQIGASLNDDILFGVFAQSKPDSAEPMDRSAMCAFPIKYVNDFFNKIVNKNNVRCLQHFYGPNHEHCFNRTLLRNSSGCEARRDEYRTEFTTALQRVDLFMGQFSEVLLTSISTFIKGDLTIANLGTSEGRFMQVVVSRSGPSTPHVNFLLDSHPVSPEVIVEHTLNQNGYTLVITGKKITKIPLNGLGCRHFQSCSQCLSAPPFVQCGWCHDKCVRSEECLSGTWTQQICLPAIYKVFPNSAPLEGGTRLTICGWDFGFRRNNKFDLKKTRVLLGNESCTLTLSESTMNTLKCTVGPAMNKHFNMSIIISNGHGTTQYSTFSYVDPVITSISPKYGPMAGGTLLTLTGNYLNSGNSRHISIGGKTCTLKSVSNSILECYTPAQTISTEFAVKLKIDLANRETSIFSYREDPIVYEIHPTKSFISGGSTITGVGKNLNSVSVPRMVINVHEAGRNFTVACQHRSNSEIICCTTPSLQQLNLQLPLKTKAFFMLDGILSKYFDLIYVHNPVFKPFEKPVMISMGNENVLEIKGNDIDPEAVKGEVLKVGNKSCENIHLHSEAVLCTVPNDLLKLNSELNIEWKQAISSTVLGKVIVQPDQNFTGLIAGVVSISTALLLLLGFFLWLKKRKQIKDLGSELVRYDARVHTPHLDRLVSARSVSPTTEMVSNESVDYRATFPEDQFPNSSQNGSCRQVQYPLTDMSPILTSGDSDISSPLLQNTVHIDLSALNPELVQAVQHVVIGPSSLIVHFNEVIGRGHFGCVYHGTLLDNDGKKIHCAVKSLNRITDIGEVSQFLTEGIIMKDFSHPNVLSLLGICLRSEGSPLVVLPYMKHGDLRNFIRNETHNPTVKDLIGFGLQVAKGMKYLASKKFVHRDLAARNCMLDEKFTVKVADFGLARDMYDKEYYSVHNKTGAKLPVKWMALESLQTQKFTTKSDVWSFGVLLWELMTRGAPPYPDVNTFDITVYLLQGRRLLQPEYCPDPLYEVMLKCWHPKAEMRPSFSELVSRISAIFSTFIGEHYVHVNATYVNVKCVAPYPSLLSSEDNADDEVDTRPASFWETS
The target in test [9] is T1, Casein kinase I isoform alpha. As to the kind of experiment: Inhibition of CK1 using KRRRALS(p)VASLPGL as substrate at 10 uM after 40 mins by scintillation counter. Put shortly:
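Radiometric CK1 assay with substrate KRRRALS(p)VASLPGL and [γ-³³P]ATP plus 10 mM Mg acetate, in 20 mM MOPS, 1 mM EDTA, 0.01% Brij-35 and 5% glycerol. Reactions were spotted onto P30 filtermat, washed three times for 5 min in 75 mM phosphoric acid and once in methanol, dried, then scintillation counted. Run twice; mean activity reported.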
Target sequence in this assay (P48729 2-337 limits assumed): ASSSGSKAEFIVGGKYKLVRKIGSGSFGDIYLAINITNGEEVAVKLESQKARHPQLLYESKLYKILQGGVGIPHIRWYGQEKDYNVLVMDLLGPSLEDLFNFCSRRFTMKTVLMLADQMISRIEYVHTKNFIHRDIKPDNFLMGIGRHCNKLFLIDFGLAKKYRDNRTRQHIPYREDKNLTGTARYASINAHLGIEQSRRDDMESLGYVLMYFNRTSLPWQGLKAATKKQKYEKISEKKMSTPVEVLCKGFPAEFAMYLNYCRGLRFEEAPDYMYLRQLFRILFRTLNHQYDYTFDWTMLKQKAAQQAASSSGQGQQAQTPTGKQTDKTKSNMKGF

Test [10] concerns the target Fibroblast growth factor receptor 2 (Homo sapiens) (UniProt P21802). Nature of the test: Inhibition of FGFR2 at 10 uM. Put shortly:
as §1

In test [11] the target is Glycogen synthase kinase-3 alpha (Homo sapiens) (UniProt P49840). Nature of the test: Inhibition of GSK3alpha at 10 uM. In a few lines: as §1
Chain of Glycogen synthase kinase-3 alpha (Homo sapiens) (P49840 2-483 limits assumed): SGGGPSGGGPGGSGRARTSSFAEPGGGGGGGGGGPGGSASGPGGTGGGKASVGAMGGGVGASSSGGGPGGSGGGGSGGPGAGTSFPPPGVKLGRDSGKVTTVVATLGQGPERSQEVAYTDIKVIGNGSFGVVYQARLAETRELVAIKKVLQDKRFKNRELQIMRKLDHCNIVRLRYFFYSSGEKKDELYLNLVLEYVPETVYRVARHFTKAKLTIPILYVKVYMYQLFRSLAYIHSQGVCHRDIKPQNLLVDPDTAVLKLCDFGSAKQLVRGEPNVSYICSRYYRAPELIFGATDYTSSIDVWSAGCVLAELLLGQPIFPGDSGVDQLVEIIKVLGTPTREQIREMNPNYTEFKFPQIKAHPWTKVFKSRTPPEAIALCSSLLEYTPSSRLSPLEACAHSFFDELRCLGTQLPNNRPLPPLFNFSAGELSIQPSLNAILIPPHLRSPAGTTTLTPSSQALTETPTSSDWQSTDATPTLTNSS
In test [12] the target is Receptor-type tyrosine-protein kinase FLT3 (Homo sapiens) (UniProt P36888). Nature of the test: Inhibition of Flt3 at 10 uM. Put shortly:
as §1

Test [13] deals with Vascular endothelial growth factor receptor 2 (Homo sapiens) (UniProt P35968). Nature of the test: Inhibition of KDR at 10 uM. In a few lines: as §1
For test [14], the target named is Tyrosine-protein kinase receptor UFO (Homo sapiens) (UniProt P30530). As to the kind of experiment: Inhibition of Axl at 10 uM. Put shortly: as §1
Chain of Tyrosine-protein kinase receptor UFO (Homo sapiens) (P30530 whole entry): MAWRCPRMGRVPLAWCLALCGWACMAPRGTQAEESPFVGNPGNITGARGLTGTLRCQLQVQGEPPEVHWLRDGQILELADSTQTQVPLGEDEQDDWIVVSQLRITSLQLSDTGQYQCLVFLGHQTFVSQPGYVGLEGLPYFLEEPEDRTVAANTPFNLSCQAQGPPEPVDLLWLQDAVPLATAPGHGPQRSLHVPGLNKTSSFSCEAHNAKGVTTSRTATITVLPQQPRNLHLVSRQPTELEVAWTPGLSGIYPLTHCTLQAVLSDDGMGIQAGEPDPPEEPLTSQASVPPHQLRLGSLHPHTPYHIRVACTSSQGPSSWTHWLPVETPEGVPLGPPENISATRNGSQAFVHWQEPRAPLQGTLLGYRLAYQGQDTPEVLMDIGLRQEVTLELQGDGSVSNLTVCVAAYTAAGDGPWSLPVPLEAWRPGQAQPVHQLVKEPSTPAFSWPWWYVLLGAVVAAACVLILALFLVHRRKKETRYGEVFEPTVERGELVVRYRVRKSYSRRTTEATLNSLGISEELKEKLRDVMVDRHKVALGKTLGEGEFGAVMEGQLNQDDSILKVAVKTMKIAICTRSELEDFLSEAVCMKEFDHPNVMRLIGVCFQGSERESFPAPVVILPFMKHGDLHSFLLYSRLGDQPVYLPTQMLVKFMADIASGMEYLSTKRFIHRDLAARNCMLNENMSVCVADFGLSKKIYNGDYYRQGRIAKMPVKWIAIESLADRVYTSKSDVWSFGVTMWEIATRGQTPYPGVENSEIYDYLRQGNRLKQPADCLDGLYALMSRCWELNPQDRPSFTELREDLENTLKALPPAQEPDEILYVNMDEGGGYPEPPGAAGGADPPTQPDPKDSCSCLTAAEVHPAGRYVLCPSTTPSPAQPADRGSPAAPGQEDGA

Chain of Serine/threonine-protein kinase PLK1 (Homo sapiens) (P53350 whole entry): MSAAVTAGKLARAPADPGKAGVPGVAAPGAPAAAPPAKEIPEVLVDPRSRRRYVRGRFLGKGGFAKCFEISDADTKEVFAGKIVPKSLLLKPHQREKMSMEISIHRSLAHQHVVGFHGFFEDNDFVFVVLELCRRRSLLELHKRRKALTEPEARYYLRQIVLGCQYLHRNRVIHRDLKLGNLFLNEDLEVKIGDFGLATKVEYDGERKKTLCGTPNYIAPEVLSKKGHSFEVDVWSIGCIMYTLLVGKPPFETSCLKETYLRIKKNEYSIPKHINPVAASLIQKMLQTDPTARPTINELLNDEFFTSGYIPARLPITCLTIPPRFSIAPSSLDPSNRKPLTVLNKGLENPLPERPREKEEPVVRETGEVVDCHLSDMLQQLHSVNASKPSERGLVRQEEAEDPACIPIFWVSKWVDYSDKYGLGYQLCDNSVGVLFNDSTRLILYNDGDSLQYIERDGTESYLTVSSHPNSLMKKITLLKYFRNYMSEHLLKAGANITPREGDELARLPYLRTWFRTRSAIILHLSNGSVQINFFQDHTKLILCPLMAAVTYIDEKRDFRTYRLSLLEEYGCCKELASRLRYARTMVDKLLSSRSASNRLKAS
Chain of Fibroblast growth factor receptor 2 (Homo sapiens) (P21802 22-821 limits assumed): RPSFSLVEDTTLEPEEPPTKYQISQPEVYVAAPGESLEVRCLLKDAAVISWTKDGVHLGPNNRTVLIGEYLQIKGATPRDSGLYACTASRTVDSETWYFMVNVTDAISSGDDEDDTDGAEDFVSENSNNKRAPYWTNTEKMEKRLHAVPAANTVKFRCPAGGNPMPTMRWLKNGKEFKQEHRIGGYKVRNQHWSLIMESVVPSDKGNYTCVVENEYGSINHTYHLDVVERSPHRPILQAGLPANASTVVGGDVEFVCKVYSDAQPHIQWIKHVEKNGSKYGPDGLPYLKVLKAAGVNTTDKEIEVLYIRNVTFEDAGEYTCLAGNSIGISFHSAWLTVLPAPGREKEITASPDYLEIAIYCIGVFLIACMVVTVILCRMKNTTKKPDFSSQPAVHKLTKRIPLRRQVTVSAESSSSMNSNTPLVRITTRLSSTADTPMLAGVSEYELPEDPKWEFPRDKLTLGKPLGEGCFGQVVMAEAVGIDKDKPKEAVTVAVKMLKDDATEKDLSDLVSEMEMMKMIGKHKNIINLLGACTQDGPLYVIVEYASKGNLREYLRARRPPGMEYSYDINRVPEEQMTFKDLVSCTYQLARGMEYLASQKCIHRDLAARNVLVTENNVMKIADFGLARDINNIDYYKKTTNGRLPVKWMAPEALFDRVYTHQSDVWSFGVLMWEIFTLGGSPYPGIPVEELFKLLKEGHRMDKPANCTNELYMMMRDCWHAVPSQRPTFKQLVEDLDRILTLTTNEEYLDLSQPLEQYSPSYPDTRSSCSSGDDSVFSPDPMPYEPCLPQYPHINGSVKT

`Nc1n[nH]c2nc(Nc3ccc(NC(=O)Nc4ccc(F)c(Cl)c4)cc3)ncc12` registered an IC50 in [1] greater than 10 µM.

In test [1], `CC(C)(C)c1cc(NC(=O)Nc2cccc(Nc3ncc4c(N)n[nH]c4n3)c2)n[nH]1` came in with an IC50 of 0.142 µM.

Turning to `C[C@@H](NC(=O)Nc1ccc(Nc2ncc3c(N)n[nH]c3n2)cc1)c1ccccc1`, the IC50 in test [1] is greater than 10 µM.

As for `Nc1n[nH]c2nc(Nc3cccc(NC(=O)Nc4ccc(F)c(Cl)c4)c3)ncc12`, the inhibition in test [2] is 0%; in test [3], 42%; in [4], 82%; in [5], 26%; in test [6], 92%; in test [7], 0%. In addition, the inhibition was 99% in test [8]; 100% in test [9]; 35% in [10]; 34% in [11]; 90% in test [12]; 96% in test [13]. The same compound yielded an inhibition in test [14] of 46%.

`NCCNS(=O)(=O)c1ccc(Cl)c2ccncc12` registered an IC50 in test [1] of 10 µM.

Compound `C[C@@H](NC(=O)Nc1cccc(Nc2ncc3c(N)[nH]nc3n2)c1)c1ccccc1` registered a half-maximal inhibitory concentration (IC50) in test [1] of 2.47 µM.

In turn, `COc1cc(OC)c(C=C2C(O)=Nc3ccccc32)c(OC)c1` [IC261] gave a concentration for half-maximal inhibition (IC50) in test [1] of 1 µM.

In turn, `CC[C@H](CO)Nc1nc(Nc2cccc(-c3ccccn3)c2)c2ncn(C(C)C)c2n1` came in with an IC50 in [1] of 0.014 µM.

In [1], `Nc1[nH]nc2nc(Nc3cccc(NC(=O)Nc4ccc(F)c(Cl)c4)c3)ncc12` gave an IC50 of 0.078 µM. This IC50 lies about 5.6-fold higher than the previous one.

For orientation: IC50 means the concentration that gives 50% inhibition. The low end stands for greater potency in that assay, the high end for weaker potency in that assay. As a reminder, the inhibition is the percentage by which the read-out fell short of the control. Lower therefore signals a response near the control.
